Measured values collected from several papers.
Lines come from different studies, so protocols differ.
Cell line: PC-3
Observed: cell growth or viability

SMILES | technique | tested at | time | endpoint | value
C=CC(=O)c1cccnc1Nc1cccc(C(F)(F)F)c1 | SRB |  | 48 h | GI50 | 11.4 µM
Cc1nc(N(Cc2ccccc2)c2ccc3c(c2)/C(=C/c2ccccc2)C(=O)N3Cc2ccccc2)c2ccccc2n1 (mixture of isomers) | MTT |  |  | IC50 | 0.56 µM
COc1ccc(-c2cc(-c3c(OC)cccc3OC)c3c(=O)n(C)c(=O)n(C)c3n2)cc1 | MTT |  | 48 h | IC50 | 18.6 µM
CC(=NNC(=O)COc1ccc2c(C)c(Cc3ccccc3)c(=O)oc2c1C)c1ccc(Br)cc1 | MTT | 250 µg/mL |  | viability | 3.08%
COc1ccc(-c2cc(-c3ccccc3Cl)c3c(=O)[nH]c(=O)[nH]c3n2)cc1 | MTT |  | 48 h | IC50 | 28.4 µM
Cc1nc(Nc2ccc3c(c2)C(C)(C)C(=O)N3)c2ccccc2n1 | MTT |  |  | IC50 | 34.3 µM
Cc1c(Cc2ccccc2)c(=O)oc2c(C)c(OCC(=O)NN=Cc3ccc([N+](=O)[O-])cc3)ccc12 | MTT | 500 µg/mL |  | viability | 5.03%
COc1ccc(-c2cc(-c3ccc(Cl)cc3)c3c(=O)[nH]c(=O)[nH]c3n2)cc1 | MTT |  | 48 h | IC50 | 5.24 µM
COc1cc2ncnc(Nc3ccc4c(c3)/C(=C/c3cccc(Cl)c3)C(=O)N4C)c2cc1OC | MTT |  |  | IC50 | 22.2 µM
COc1ccc(-c2cc(-c3cc(OC)ccc3OC)c3c(=O)n(C)c(=O)n(C)c3n2)cc1 | MTT |  | 48 h | IC50 | 24.6 µM
Cc1c(Cc2ccccc2)c(=O)oc2c(C)c(OCC(=O)NN=Cc3ccc(Cl)cc3)ccc12 | MTT | 500 µg/mL |  | viability | 5.27%
C=CC(=O)c1cccnc1Nc1cc(C(F)(F)F)ccc1OCc1ccccc1 | SRB |  | 48 h | GI50 | 19 µM
CCOc1ccc2c(C)c(CC)c(=O)oc2c1C | MTT | 500 µg/mL |  | viability | 7.6%
Cc1nc(Nc2ccc3c(c2)C(C)(C)C(=O)N3C)c2ccccc2n1 | MTT |  |  | IC50 | 26.3 µM
C=CC(=O)c1cccnc1Nc1cc(C(F)(F)F)ccc1OC | SRB |  | 48 h | GI50 | 5.58 µM
COc1ccc(-c2cc(-c3ccccc3Cl)c3c(=O)n(C)c(=O)n(C)c3n2)cc1 | MTT |  | 48 h | IC50 | 6.79 µM
CCCOc1nc(-c2cccc(O)c2)cc(-c2cc3cc(Cl)ccc3nc2N2CCOCC2)c1C#N | MTT |  | 72 h | IC50 | 0.542 µM
Cc1nc(Nc2ccc3c(c2)/C(=C/c2ccccc2Cl)C(=O)N3)c2ccccc2n1 | MTT |  |  | IC50 | 2.45 µM
CCc1c(C)c2ccc(OCC(=O)NNC(=S)Nc3ccccc3)c(C)c2oc1=O | MTT | 500 µg/mL |  | viability | 2.61%
Cc1nc(Nc2ccc3c(c2)/C(=C/c2ccccc2)C(=O)N3C)c2ccccc2n1 | MTT |  |  | IC50 | 18.7 µM
O=C(NO)c1ccc(CNc2nc3cccc(-c4ccc5c(c4)OCO5)n3n2)cc1 | SRB |  |  | GI50 | 0.63 µM
Cc1c(Cc2ccccc2)c(=O)oc2c(C)c(OCC(=O)NN=Cc3ccccc3)ccc12 | MTT | 250 µg/mL |  | viability | 14.1%
Cc1ccc(-c2cc(-c3ccc(Cl)c(F)c3)c3c(=O)n(C)c(=O)n(C)c3n2)cc1 | MTT |  | 48 h | IC50 | 41.5 µM
CCc1c(C)c2ccc(OCc3nnc(S)n3N)c(C)c2oc1=O | MTT | 31.25 µg/mL |  | viability | 58.5%
Nc1n[nH]c2nc(-c3cccc(O)c3)cc(-c3cc4cc(Cl)ccc4nc3N3CCOCC3)c12 | MTT |  | 72 h | IC50 | 0.166 µM
COc1ccc(-c2cc(-c3c(OC)cccc3OC)c3c(=O)[nH]c(=O)[nH]c3n2)cc1 | MTT |  | 48 h | IC50 | 41.5 µM
